Laboratory results taken from article PMC11771645 (Journal of Clinical Pharmacology, 2024).
Entries after “also recorded” stand apart in the source; their conditions may differ. Where two headings read alike, the source gives them in different places.

Columns and labels:
[1] = patients with Friedreich's ataxia; cited from earlier work
[2] = test system: CYP3A4; conditions: cited from earlier work
[3] = test system: CYP1A2; assay: In vitro CYP1A2 induction; format: in vitro ADME, human
[4] = Food-effect study; format: in vivo, human
[5] = test system: breast cancer resistance protein (BCRP); conditions: clinical doses; cited from earlier work
[6] = Clinical PK in healthy volunteer studies; format: in vivo, human
[7] = test system: CYP3A4; assay: In vitro CYP3A4 induction; format: in vitro ADME, human
[8] = biological target: CYP3A4 (Homo sapiens, UniProt P08684); assay: Reaction phenotyping studies; format: in vitro ADME
CYP3A4 (Homo sapiens, UniProt P08684), sequence (P08684 whole entry): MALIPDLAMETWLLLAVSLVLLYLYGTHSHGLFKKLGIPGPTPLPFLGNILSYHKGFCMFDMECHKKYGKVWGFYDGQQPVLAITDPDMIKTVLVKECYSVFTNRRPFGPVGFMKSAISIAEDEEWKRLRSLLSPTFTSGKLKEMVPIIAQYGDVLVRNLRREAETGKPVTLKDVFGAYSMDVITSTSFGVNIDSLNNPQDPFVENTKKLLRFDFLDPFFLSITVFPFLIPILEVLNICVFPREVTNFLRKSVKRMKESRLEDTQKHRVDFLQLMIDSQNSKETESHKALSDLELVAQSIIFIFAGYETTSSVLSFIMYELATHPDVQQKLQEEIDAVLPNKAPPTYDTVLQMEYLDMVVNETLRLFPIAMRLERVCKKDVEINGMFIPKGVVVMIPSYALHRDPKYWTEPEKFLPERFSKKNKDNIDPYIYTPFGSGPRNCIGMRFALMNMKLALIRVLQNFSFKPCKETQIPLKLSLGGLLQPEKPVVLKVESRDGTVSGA

[9] = oral dose, male subjects; cited from earlier work
[10] = test system: CYP3A4; conditions: cited from earlier work; remark: listed apart in the source
[11] = test system: CYP2C9; conditions: clinical doses; cited from earlier work
[12] = test system: CYP2C19; conditions: clinical doses; cited from earlier work
[13] = Unbound fraction in plasma; format: in vitro ADME; conditions: human
[14] = Phase 2 Friedreich's ataxia study, observed PK; format: in vivo; conditions: human, plasma, oral, geometric mean; for AUC: AUC0‐8 h
Procedure, shortened: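 Phase 2 study in patients with Friedreich's ataxia, with repeated oral dosing of the test compound at 200 mg or 400 mg TID. Observed plasma Cmax and AUC0-8 h were summarised as geometric means on Day 1 and Day 91. These observed data served to verify the PBPK model, with simulated exposures judged accurate if within 1.5-fold of observed.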

[15] = 400 mg vatiquinone with 600 mg rifampicin
[16] = Observed, Vatiquinone + Rifampicin (14 days TID, 600 mg)
[17] = 400 mg vatiquinone with 200 mg itraconazole
[18] = Observed, Vatiquinone + Itraconazole (5 days TID, 200 mg)
[19] = in the presence of itraconazole

SMILES: CC(C)=CCC/C(C)=C/CC/C(C)=C/CC[C@@](C)(O)CCC1=C(C)C(=O)C(C)=C(C)C1=O [Vatiquinone, alpha‐tocotrienol quinone]
- tolerability [1]: well tolerated with no dose‐limiting toxicities
- decrease in vatiquinone AUC0‐inf [2, 15]: ~46%
- decrease in vatiquinone Cmax [2, 15]: approximately 36%
- AUC0‐inf, geometric mean [2, 16]: 1830 ng·h/mL
- Cmax, geometric mean [2, 16]: 619 ng/mL
- CYP1A2 Indmax ([3]; In vitro study): 2.61
- CYP1A2 Indmax ([3]; Scaled using omeprazole data): 1.04
- EC50 ([3]; human): 1.8 µM
- CYP1A2 induction potential ([3]; in vitro data): borderline potential inducer
- AUC, low‐fat meals compared with fasted [4]: 8 fold
- effect of vatiquinone on BCRP substrate (rosuvastatin) exposure [5]: did not have a significant impact; also recorded: lack of a clinically relevant effect
- ka ([6]; Clinical study): 1.27 h⁻¹
- tlag ([6]; Clinical study): 3.67 h
- CL/F (apparent oral clearance) ([6]; healthy volunteer studies, from AUC0-inf in the absence of itraconazole): 94.3 L/h
- half-life ([6]; human, in vivo, oral): ~9 h
- CYP3A4 Indmax ([7]; Scaled using rifampicin data): 4.26
- EC50 ([7]; human): 3.7 µM
- CYP3A4 induction potential ([7]; in vitro data): borderline potential inducer
- enzyme mediating vatiquinone metabolism [8]: mainly mediated by CYP3A4
- mean cumulative recovery [9]: 92.9%
- recovery of unchanged vatiquinone in feces [9]: 6.77 % of dose
- increase in vatiquinone AUC0‐inf [10, 17]: ~2.9 fold
- increase in vatiquinone Cmax [10, 17]: approximately 3.5 fold
- AUC0‐inf, geometric mean [10, 18]: 11,300 h•ng/mL
- Cmax, geometric mean [10, 18]: 3430 ng/mL
- increase in vatiquinone AUC0‐inf [10, 19]: ~188%
- increase in vatiquinone Cmax [10, 19]: approximately 245%
- effect of vatiquinone on CYP2C9 substrate (tolbutamide) exposure [11]: did not have a significant impact; also recorded: lack of a clinically relevant effect
- effect of vatiquinone on CYP2C19 substrate (omeprazole) exposure [12]: did not have a significant impact; also recorded: lack of a clinically relevant effect
- fraction unbound [13]: 0.022
- AUC ([14]; 200 mg, 200 mg TID, Day 1, patients with Friedreich's ataxia): 1030 ng·h/mL
- AUC ([14]; 200 mg, 200 mg TID, Day 91): 1950 ng·h/mL
- Cmax ([14]; 200 mg, 200 mg TID, Day 1): 466 ng/mL
- Cmax ([14]; 200 mg, 200 mg TID, Day 91): 689 ng/mL
- AUC ([14]; 400 mg, 400 mg TID, Day 1, patients with Friedreich's ataxia): 2430 ng·h/mL
- AUC ([14]; 400 mg, 400 mg TID, Day 91): 3490 ng·h/mL
- Cmax ([14]; 400 mg, 400 mg TID, Day 1): 1020 ng/mL
- Cmax ([14]; 400 mg, 400 mg TID, Day 91): 905 ng/mL
